Measurements taken from ChEMBL document CHEMBL4376826 (J Med Chem, 2020).
pIC50: −log10 of the molar value. ≈ marks a conversion by molar mass, not a printed value.

Assays:
[1] = Drug level in beta-naphthoflavone/phenobarbital-induced rat liver S9 fraction treated with 100 ug/ml Ezutromid-1 assessed as compound formation in presence of NADPH measured after 4 hrs by UV-Vis spectroscopy; format: ADME, subcellular; conditions: s9, 4 h
[2] = Retention time in beta-naphthoflavone/phenobarbital-induced rat liver S9 fraction at 100 ug/ml in presence of NADPH measured after 4 hrs by UV-Vis spectroscopy; format: ADME, subcellular; conditions: s9, 4 h
[3] = Retention time in beta-naphthoflavone/phenobarbital-induced rat liver S9 fraction at 100 ug/ml in presence of NADPH by LC-MS/MS analysis; format: ADME, subcellular
[4] = Retention time in human plasma by LC-MS/MS analysis; format: ADME, cell-free
[5] = Lipophilicity, logD of the compound at pH 7.4; format: physicochemical; conditions: buffer
[6] = Kinetic aqueous solubility of the compound; format: physicochemical; conditions: buffer; read-out: Kinetic_solubility
[7] = Permeability at pH 7.4 by PAMPA; format: ADME; conditions: read-out: permeability
[8] = Protein binding in mouse plasma assessed as bound fraction; format: ADME, cell-free
Outline: (§1)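 Binding measured in 100% plasma; reported as fraction bound.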

[9] = Protein binding in human plasma assessed as bound fraction; format: ADME, cell-free; conditions: read-out: PPB (converted); outline: as §1
[10] = Half life in mouse liver S9 fraction; format: ADME, subcellular
Outline: (§2)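 Metabolic stability of the dihydrodiols measured in vitro with mouse and human liver S9 fractions and with mouse and human hepatocytes; half-life from substrate depletion.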

[11] = Half life in mouse hepatocytes; format: ADME, cell-based, Hepatocyte; outline: as §2
[12] = molecular target: UDP-glucuronosyltransferase 1A4 (Homo sapiens, UniProt P22310); assay: Drug metabolism assessed as human UGT1A4-mediated metabolism by measuring intrinsic clearance; format: ADME; conditions: recombinant enzyme
[13] = Half life in human liver S9 fraction; format: ADME, subcellular; outline: as §2
[14] = Half life in human hepatocytes; format: ADME, cell-based, Hepatocyte; outline: as §2
[15] = Intrinsic clearance in mouse liver S9 fraction; format: ADME, subcellular; conditions: read-out: CLH
[16] = Intrinsic clearance in mouse hepatocytes; format: ADME, cell-based, Hepatocyte
[17] = Intrinsic clearance in human liver S9 fraction; format: ADME, subcellular; conditions: read-out: CLH
[18] = Intrinsic clearance in human hepatocytes; format: ADME, cell-based, Hepatocyte
[19] = system: UDP-glucuronosyltransferases (UGTs); assay: Drug metabolism assessed as human UGT-mediated metabolism by measuring intrinsic clearance; format: ADME, protein assay
UGT1A9 = UGT1A9 (Homo sapiens, UniProt O60656); assay: Inhibition of human UGT1A9 assessed as residual enzyme activity at 10 uM relative to control; format: ADME; conditions: read-out: Activity
UGT1A3 = UGT1A3 (Homo sapiens, UniProt P35503); assay: Inhibition of human UGT1A3 assessed as residual enzyme activity at 10 uM relative to control; format: ADME; conditions: read-out: Activity
[20] = molecular target: Broad substrate specificity ATP-binding cassette transporter ABCG2 (Homo sapiens, UniProt Q9UNQ0); assay: Inhibition of BCRP (unknown origin); format: ADME
[21] = molecular target: Solute carrier organic anion transporter family member 1B1 (Homo sapiens, UniProt Q9Y6L6); assay: Inhibition of OATP1B1 (unknown origin); format: ADME
[22] = molecular target: Solute carrier organic anion transporter family member 1B3 (Homo sapiens, UniProt Q9NPD5); assay: Inhibition of OATP1B3 (unknown origin); format: ADME
[23] = molecular target: Multidrug and toxin extrusion protein 1 (Homo sapiens, UniProt Q96FL8); assay: Inhibition of MATE1 (unknown origin); format: ADME
[24] = molecular target: T1, Amine oxidase [flavin-containing] B (Homo sapiens, UniProt P27338); assay: Inhibition of monoamino oxidase B (unknown origin) at 10 uM
T1 sequence (P27338 whole entry): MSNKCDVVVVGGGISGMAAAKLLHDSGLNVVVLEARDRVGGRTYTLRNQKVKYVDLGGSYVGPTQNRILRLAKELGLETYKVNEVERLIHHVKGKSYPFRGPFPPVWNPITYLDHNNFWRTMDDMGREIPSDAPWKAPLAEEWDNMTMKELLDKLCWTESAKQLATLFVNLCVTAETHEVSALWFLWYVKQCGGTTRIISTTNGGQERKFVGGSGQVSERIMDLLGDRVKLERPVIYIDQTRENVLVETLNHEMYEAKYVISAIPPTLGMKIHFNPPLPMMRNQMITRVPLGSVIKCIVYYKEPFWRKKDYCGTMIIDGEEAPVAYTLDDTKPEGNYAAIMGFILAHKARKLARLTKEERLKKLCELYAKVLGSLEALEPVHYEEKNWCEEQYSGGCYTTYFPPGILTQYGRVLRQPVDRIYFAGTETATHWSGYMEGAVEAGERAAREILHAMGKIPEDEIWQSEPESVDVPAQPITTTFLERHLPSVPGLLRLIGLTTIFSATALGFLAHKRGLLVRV

[25] = Inhibition of adenosine transporter (unknown origin) at 10 uM; format: ADME; conditions: human
[26] = molecular target: T1, Amine oxidase [flavin-containing] B; assay: Inhibition of monoamino oxidase B (unknown origin)
[27] = Inhibition of adenosine transporter (unknown origin); format: ADME, Homo sapiens

Sequence of Solute carrier organic anion transporter family member 1B3 (Q9NPD5 whole entry): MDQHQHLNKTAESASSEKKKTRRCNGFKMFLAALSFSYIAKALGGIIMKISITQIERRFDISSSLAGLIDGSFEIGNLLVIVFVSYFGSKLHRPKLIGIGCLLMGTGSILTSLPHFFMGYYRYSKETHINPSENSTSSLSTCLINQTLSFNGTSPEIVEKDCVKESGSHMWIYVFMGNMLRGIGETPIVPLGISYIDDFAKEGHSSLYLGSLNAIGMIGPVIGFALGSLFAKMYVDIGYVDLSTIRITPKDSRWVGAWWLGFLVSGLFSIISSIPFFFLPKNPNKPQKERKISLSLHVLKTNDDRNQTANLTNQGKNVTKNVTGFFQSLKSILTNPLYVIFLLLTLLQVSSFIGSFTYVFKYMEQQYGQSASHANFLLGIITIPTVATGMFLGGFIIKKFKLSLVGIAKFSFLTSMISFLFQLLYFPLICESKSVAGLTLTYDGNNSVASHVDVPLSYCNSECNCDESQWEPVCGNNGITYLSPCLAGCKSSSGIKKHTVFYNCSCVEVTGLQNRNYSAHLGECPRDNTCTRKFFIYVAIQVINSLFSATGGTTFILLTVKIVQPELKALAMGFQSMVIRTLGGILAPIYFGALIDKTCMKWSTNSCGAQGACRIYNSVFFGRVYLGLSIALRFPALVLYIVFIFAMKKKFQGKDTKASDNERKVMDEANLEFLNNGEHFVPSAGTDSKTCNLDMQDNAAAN
Sequence of UGT1A3 (P35503 whole entry): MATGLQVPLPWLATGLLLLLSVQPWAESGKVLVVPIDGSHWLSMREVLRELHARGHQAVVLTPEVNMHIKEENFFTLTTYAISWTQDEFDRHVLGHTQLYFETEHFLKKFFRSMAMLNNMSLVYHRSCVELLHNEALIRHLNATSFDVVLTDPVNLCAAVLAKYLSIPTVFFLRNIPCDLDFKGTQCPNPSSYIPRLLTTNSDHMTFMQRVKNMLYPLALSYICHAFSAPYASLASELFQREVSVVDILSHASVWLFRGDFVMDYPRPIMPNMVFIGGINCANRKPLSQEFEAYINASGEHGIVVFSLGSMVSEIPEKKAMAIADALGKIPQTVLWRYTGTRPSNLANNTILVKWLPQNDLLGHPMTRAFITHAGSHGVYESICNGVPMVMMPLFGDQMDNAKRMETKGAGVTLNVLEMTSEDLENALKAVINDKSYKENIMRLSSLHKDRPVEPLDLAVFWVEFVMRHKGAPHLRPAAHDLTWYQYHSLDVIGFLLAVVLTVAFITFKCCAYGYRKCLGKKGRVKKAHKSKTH
Sequence of Multidrug and toxin extrusion protein 1 (Q96FL8 whole entry): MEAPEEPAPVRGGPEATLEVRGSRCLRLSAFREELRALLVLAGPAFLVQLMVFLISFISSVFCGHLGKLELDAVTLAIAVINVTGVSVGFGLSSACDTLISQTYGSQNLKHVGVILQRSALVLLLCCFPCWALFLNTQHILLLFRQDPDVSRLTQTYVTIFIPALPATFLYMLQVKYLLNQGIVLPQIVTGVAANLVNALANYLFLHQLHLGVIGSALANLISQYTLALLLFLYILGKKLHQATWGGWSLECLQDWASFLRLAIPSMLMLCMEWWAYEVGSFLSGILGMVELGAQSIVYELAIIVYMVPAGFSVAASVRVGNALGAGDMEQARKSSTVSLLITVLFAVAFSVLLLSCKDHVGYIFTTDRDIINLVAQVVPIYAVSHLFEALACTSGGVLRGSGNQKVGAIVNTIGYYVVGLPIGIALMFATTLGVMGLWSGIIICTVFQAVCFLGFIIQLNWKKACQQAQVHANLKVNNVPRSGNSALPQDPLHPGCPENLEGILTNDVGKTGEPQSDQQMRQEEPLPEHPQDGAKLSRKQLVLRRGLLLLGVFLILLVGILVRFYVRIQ
Sequence of Solute carrier organic anion transporter family member 1B1 (Q9Y6L6 whole entry): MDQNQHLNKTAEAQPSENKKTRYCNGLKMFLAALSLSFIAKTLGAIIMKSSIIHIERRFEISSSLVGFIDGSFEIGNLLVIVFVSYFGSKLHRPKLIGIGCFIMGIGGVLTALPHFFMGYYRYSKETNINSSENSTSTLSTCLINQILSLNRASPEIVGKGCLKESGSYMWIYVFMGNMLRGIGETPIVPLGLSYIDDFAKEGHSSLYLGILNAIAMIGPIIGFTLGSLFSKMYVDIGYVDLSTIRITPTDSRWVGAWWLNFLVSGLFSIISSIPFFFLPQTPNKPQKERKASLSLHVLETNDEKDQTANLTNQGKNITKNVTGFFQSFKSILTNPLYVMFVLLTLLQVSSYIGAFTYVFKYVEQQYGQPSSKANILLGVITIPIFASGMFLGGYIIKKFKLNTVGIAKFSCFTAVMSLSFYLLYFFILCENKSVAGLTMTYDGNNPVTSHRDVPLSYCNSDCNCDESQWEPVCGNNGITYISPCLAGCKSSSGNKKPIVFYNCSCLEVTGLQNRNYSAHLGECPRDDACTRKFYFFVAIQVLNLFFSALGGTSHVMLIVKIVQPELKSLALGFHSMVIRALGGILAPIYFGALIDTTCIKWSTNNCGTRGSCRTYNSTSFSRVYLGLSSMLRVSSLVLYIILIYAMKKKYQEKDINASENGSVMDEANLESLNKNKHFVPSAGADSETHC
Sequence of Broad substrate specificity ATP-binding cassette transporter ABCG2 (Q9UNQ0 whole entry): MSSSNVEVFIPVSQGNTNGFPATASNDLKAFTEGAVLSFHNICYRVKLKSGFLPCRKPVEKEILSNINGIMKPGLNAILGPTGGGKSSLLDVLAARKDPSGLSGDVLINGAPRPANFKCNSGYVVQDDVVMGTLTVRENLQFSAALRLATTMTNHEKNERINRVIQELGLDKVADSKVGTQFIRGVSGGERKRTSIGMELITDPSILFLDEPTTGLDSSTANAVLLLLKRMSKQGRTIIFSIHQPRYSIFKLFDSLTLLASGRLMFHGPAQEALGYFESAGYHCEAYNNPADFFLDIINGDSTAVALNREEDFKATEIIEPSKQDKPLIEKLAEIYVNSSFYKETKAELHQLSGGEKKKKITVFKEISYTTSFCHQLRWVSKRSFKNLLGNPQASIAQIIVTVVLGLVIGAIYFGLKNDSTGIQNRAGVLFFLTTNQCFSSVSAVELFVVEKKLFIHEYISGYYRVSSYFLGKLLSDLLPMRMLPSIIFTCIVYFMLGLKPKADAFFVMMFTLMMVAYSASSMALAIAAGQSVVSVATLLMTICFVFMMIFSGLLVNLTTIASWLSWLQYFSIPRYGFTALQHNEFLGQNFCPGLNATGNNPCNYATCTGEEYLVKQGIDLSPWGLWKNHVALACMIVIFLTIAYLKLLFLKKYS
Sequence of UGT1A9 (O60656 whole entry): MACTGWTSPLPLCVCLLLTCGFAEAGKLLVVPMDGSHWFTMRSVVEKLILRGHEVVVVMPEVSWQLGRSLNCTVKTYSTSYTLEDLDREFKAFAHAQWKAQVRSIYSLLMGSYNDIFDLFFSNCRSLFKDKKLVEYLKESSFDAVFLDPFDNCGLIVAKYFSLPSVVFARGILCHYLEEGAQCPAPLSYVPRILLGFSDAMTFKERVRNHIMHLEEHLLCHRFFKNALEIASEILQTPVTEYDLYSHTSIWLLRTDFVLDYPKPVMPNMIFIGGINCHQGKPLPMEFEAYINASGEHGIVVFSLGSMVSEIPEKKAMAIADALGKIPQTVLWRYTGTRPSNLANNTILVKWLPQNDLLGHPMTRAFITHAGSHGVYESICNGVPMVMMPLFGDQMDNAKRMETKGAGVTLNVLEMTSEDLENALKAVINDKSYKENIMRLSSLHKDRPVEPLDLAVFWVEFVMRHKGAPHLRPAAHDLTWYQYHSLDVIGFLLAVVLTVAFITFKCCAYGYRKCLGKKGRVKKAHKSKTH
Sequence of UDP-glucuronosyltransferase 1A4 (P22310 whole entry): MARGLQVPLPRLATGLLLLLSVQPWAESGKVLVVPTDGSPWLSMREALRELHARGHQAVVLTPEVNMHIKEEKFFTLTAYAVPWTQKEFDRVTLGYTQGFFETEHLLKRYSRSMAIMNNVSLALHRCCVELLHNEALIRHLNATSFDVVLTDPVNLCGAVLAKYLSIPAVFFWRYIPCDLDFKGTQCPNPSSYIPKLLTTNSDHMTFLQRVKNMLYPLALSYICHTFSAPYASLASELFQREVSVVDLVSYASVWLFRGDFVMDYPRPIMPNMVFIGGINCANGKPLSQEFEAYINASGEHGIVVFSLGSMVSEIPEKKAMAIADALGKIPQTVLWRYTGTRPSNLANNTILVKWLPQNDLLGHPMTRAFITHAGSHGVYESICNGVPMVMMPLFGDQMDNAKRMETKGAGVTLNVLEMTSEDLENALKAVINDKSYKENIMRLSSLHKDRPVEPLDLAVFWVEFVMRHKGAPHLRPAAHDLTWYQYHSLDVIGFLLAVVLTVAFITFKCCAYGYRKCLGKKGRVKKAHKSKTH

With `CCS(=O)(=O)c1ccc2oc(-c3ccc4c(c3)C=C[C@H](O)[C@H]4O)nc2c1` the Drug uptake [1] was “Metabolite_Detected”, the Retention time [2] was 26.7 min and the Retention_time [3] was 8.2 min. It also gave a Retention_time [4] of 8.1 min, a logD [5] of 2.04 and a solubility kinetic [6] of 96 µM (≈ 35.7 µg/mL). For the same compound, the Papp [7] was 33.3 ×10⁻⁶ cm/s, the PPB [8] was “Not Active” and the fraction unbound [9] was 0.363. For the same compound, the half-life [10] was 39 min, the half-life [11] was 7 min and the CL [12] was less than 2.9 µL/min/pmol. For the same compound, the half-life [13] was greater than 138 min, the half-life [14] was 85 min and the microsomal CLint [15] was 35 µL/min/mg. The CLH [16] was 98 µL/min/mg, the microsomal CLint [17] was less than 10 µL/min/mg and the CLH [18] was 8 µL/min/mg. It also gave a CL [19] of less than 5.8 µL/min/pmol, an activity at 10 µM (UGT1A9) of 12% and an activity at 10 µM (UGT1A3) of 62%. The “inhibition (INH)” value [20] was “Active”, the “inhibition (INH)” value [21] was “Active” and the “inhibition (INH)” value [22] was “Active”. For the same compound, the pIC50 [23] was 5.00, the “inhibition (INH)” value [24] was “Active” and the “inhibition (INH)” value [25] was “Active”. The pIC50 [26] was 5.40 and the pIC50 [27] was 5.41.
